This note sets out measurements from ChEMBL document CHEMBL1122699, “A reappraisal of the effect upon thymidine kinase of thymidine derivatives carrying large groups at the 5'-position” (J Med Chem, 1984).

SMILES strings stand for the structures.

The test system of assay [1] is L1210. Put plainly: The compound was tested for inhibition of thymidine kinase using […] at concentration 200 uM in L1210 cells. The format is cell-based. In a few lines:
(§1)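 Enzyme: L1210 ascites cell sonicate (50 mM Tris-HCl pH 7.8, 150 mM KCl), 100000g supernatant precipitated at 30% ammonium sulfate saturation. Reaction mix: 5 µM [3H]TdR, 2 mM ATP, 1 mM MgCl2, 10% Me2SO, 45 mM Tris pH 7.8, compound added in Me2SO. Run 10 min at 37 °C, stopped by boiling. [3H]TMP captured on PEI-cellulose, eluted with HCl, counted. % inhibition given as mean ± SE of n determinations.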

For assay [2], the system named is L1210. The experiment in a line: The compound was tested for inhibition of thymidine kinase using […] at concentration 125 uM in L1210 cells. The format is cell-based. In a few lines: as §1
A short description of assay [3]: Thymidine kinase activity was measured by nonradiochemical assay method + TdR (percentage of the control rate measured in the presence of 5 uM Tdr). The gist of the method: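 Conditions match the radiochemical assay, but with 5 µM unlabeled TdR: 10 min at 37 °C, stopped by 20-fold dilution in ice-cold water. Nucleotides separated from nucleosides, freeze-dried, dephosphorylated overnight with alkaline phosphatase, then quantified as nucleosides by C18 HPLC (A254/A280). Expressed as % of the control rate with 5 µM TdR, mean of ≥2 experiments.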

Assay [4] can be described thus: Thymidine kinase activity was measured by nonradiochemical assay method - TdR (percentage of the control rate measured in the presence of 5 µM TdR).
Assay [5] can be described thus: Thymidine kinase activity was measured by radio chemical assay method. The gist of the method: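 Same L1210 ammonium sulfate enzyme fraction and mix: 5 µM [3H]TdR, 2 mM ATP, 1 mM MgCl2, 10% Me2SO, 45 mM Tris-HCl pH 7.8, 37 °C. Stopped by boiling. [3H]TMP bound to PEI-cellulose squares and counted. Run in parallel with the HPLC assay. Activity given as % of the control rate, mean of at least two experiments.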

The test system of assay [6] is L1210. The experiment in a line: The compound was tested for inhibition of thymidine kinase using […] at concentration 250 uM in L1210 cells. Type of assay: cell-based. In a few lines:
as §1

Assay [7] has as its system L1210. Put plainly: The compound was tested for inhibition of thymidine kinase using […] at concentration 50 uM in L1210 cells. Type of assay: cell-based. In a few lines: as §1

For the compound `Cc1cn([C@H]2C[C@H](O)[C@@H](COCCOc3ccc(OCc4ccccc4)cc3)O2)c(=O)[nH]c1=O`, the inhibition (in general, the share of the control response that was lost under treatment) in assay [1] amounted to 14%.

As for `Cc1cn(C2CC(O)C(CNC(=O)COc3ccc(OCc4ccccc4)cc3)O2)c(=O)[nH]c1=O` (stereo not given), the inhibition in assay [2] stood at 0%.

In assay [1], `Cc1cn([C@H]2C[C@H](O)[C@@H](COC(=O)COc3ccc(OCc4ccc([N+](=O)[O-])cc4)cc3)O2)c(=O)[nH]c1=O` returned an inhibition of 35%. Moreover, the Activity in assay [3] was determined as 144; in assay [4] it was 110; in assay [5] it was 62.

`Cc1cn([C@H]2C[C@H](O)[C@@H](COC(=O)COc3ccc(OCc4ccccc4)cc3)O2)c(=O)[nH]c1=O`: the Activity in assay [3] turned out to be 152; in assay [4], 118; in assay [5], 65. In assay [6], this compound came in with an inhibition of 33%.

As to `Cc1cn(C2CC(O)C(CNC(=O)COc3ccc(OCc4ccc([N+](=O)[O-])cc4)cc3)O2)c(=O)[nH]c1=O` (stereo not given), the inhibition in assay [2] is 1%.

With `Cc1cn([C@H]2C[C@H](O)[C@@H](CN)O2)c(=O)[nH]c1=O`, the Activity in assay [3] was found to be 27; in assay [4] it was 0; in assay [5], 26. In addition, in assay [7], the inhibition worked out at 76%.
